Source: ChEMBL document CHEMBL1255422, “Novel FKS mutations associated with echinocandin resistance in Candida species” (Antimicrob Agents Chemother, 2010)
Converted amounts (≈) assume the structure as drawn. Numbered stars: 1 amine (or outer) side, 2 acyl side, 3 side chain; on linkers, the order of the positions; unused ones are H or OH. Bridge positions count the residues as written; N and C are the ends. Square brackets hold non-standard residues; d marks the D form. Peptide text beside a SMILES is read from it. * marks the point of attachment. hTyr(3S-OH,4S-OH,3'-OSO3H) = N[C@H](C(=O)O)[C@H](O)[C@@H](O)c1ccc(O)c(OS(=O)(=O)O)c1; pTerphenylCO(4''-OnC5H11) = CCCCCOc1ccc(-c2ccc(-c3ccc(C(=O)*)cc3)cc2)cc1; Orn(4R-OH,5R-OH) = O=C([C@H](C[C@@H](O)[C@@H](O)N[*:3])N[*:1])[*:2]; hTyr(3S-OH,4S-OH) = N[C@H](C(=O)O)[C@H](O)[C@@H](O)c1ccc(O)cc1; Pro(3S-OH,4S-Me) = C[C@H]1CN[C@H](C(=O)O)[C@H]1O; X1 = CCCCCOc1ccc(-c2cc(-c3ccc(C(=O)*)cc3)no2)cc1; Gln(3R-OH) = NC(=O)C[C@@H](O)[C@H](N)C(=O)O; Hyp = O=C(O)[C@@H]1C[C@@H](O)CN1

Tests used:
[1] = Inhibition of Candida tropicalis ATCC 750 wild type FKS
Method in brief: (§1)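 1,3-β-d-glucan synthase complexes were isolated from each strain and titrated against echinocandin to generate inhibition curves. IC50 was taken from the inhibition kinetics and given as the arithmetic mean of three repetitions.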

Nakaseomyces glabratus [2] = assay: Antifungal activity against wild type Candida glabrata ATCC 90030; type: functional
Method in brief: (§2)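 MIC by broth dilution. The reported value is the geometric mean of three repetitions. Clinical isolates were tested alongside reference strains C. glabrata ATCC 90030, C. tropicalis ATCC 750, C. albicans ATCC 90028, 205 and 177.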

Candida tropicalis [3] = assay: Antifungal activity against Candida tropicalis CT-C1 harboring FKS1 T227C mutant gene; type: functional
Method in brief: (§3)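 Whole-cell MIC testing of clinical isolates alongside reference strains. Each MIC is the geometric mean of three repetitions.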

[4] = Inhibition of Candida albicans ATCC 90028 wild type FKS; method in brief: as §1
[5] = Inhibition of Candida glabrata CG-C2 FKS
[6] = Inhibition of Candida glabrata CG-C3 FKS2 T1987C mutant; parameters: species or system Nakaseomyces glabratus; method in brief: as §1
Candida tropicalis [7] = assay: Antifungal activity against wild type Candida tropicalis ATCC 750; type: functional; method in brief: as §3
Candida albicans [8] = assay: Antifungal activity against wild type Candida albicans ATCC 90028; type: functional; method in brief: as §3
[9] = Inhibition of Candida albicans 177 FKS1 T1922C mutant; method in brief: as §1
Nakaseomyces glabratus [10] = assay: Antifungal activity against Candida glabrata CG-C2 harboring FKS1 T1885C mutant gene; type: functional; method in brief: as §3
[11] = Inhibition of Candida albicans 205 FKS1 T1933C mutant; method in brief: as §1
[12] = Inhibition of Candida tropicalis CT-C1 FKS1 T227C mutant; method in brief: as §1
[13] = Inhibition of Candida glabrata CG-C2 FKS1 T1885C mutant; parameters: species or system Nakaseomyces glabratus; method in brief: as §1
Candida albicans [14] = assay: Antifungal activity against Candida albicans 205 harboring FKS1 T1933C mutant gene; type: functional; method in brief: as §3
Candida albicans [15] = assay: Antifungal activity against Candida albicans 177 harboring FKS1 T1922C mutant gene; type: functional; method in brief: as §3
Nakaseomyces glabratus [16] = assay: Antifungal activity against Candida glabrata CG-C3 harboring FKS2 T1987C mutant gene; type: functional; method in brief: as §3
[17] = Inhibition of Candida glabrata CG-C3 FKS
Nakaseomyces glabratus [18] = assay: Antifungal activity against Candida glabrata clinical isolate by broth dilution assay; type: functional; method in brief: as §2
Candida tropicalis [19] = assay: Antifungal activity against Candida tropicalis clinical isolate assessed as percent isolates by broth dilution assay
[20] = Inhibition of Candida glabrata ATCC 90030 wild type FKS; parameters: species or system Nakaseomyces glabratus; method in brief: as §1
Candida tropicalis [21] = assay: Antifungal activity against Candida tropicalis clinical isolate by broth dilution assay; type: functional; method in brief: as §2
Nakaseomyces glabratus [22] = assay: Antifungal activity against Candida glabrata clinical isolate assessed as percent isolates by broth dilution assay
[23] = Inhibition of Candida tropicalis CT-C1 FKS

SMILES | IC50 [1] [µg/mL] | MIC (Nakaseomyces glabratus [2]) [µg/mL] | MIC (Candida tropicalis [3]) [µg/mL] | IC50 [4] [µg/mL] | IC50 [6] [µg/mL] | MIC (Candida tropicalis [7]) [µg/mL] | MIC (Candida albicans [8]) [µg/mL] | IC50 [9] [µg/mL] | MIC (Nakaseomyces glabratus [10]) [µg/mL] | IC50 [11] [µg/mL] | IC50 [12] [µg/mL] | IC50 [13] [µg/mL] | MIC (Candida albicans [14]) [µg/mL] | MIC (Candida albicans [15]) [µg/mL] | MIC (Nakaseomyces glabratus [16]) [µg/mL] | IC50 [20] [µg/mL] | also measured
CCCCCOc1ccc(-c2ccc(-c3ccc(C(=O)N[C@H]4C[C@@H](O)[C@@H](O)NC(=O)[C@@H]5[C@@H](O)[C@@H](C)CN5C(=O)[C@H]([C@@H](C)O)NC(=O)[C@H]([C@H](O)[C@@H](O)c5ccc(O)cc5)NC(=O)[C@@H]5C[C@@H](O)CN5C(=O)[C@H]([C@@H](C)O)NC4=O)cc3)cc2)cc1 [ANIDULAFUNGIN] ({pTerphenylCO(4''-OnC5H11)}-[Orn(4R-OH,5R-OH)]T[Hyp][hTyr(3S-OH,4S-OH)]T[Pro(3S-OH,4S-Me)]; lactam 1-C) | 0.00233 (≈ 0.00204 µM) | < 0.03 | 1 (≈ 0.877 µM) | 0.0005 (≈ 0.000438 µM) | 16.882 (≈ 14.8 µM) | 0.06 (≈ 0.0526 µM) | 0.03 (≈ 0.0263 µM) | 1.091 (≈ 0.957 µM) | 4 (≈ 3.51 µM) | 0.2454 (≈ 0.215 µM) | 0.06128 (≈ 0.0537 µM) | 12.778 (≈ 11.2 µM) | 1.33 (≈ 1.17 µM) | 0.83 (≈ 0.728 µM) | 8 (≈ 7.02 µM) |  | IC50 [5]: 14.26 µg/mL (≈ 12.5 µM); IC50 [17]: 13.29 µg/mL (≈ 11.7 µM)
CC[C@H](C)C[C@H](C)CCCCCCCCC(=O)N[C@H]1C[C@@H](O)[C@@H](NCCN)NC(=O)[C@@H]2[C@@H](O)CCN2C(=O)[C@H]([C@H](O)CCN)NC(=O)[C@H]([C@H](O)[C@@H](O)c2ccc(O)cc2)NC(=O)[C@@H]2C[C@@H](O)CN2C(=O)[C@H]([C@@H](C)O)NC1=O [CASPOFUNGIN] | 0.00233 (≈ 0.00213 µM) | 0.03 (≈ 0.0274 µM) | 4 (≈ 3.66 µM) | 0.0005 (≈ 0.000457 µM) | 16.882 (≈ 15.4 µM) | 0.25 (≈ 0.229 µM) | 0.12 (≈ 0.11 µM) | 1.091 (≈ 0.998 µM) | 8 (≈ 7.32 µM) | 0.2454 (≈ 0.224 µM) | 0.06128 (≈ 0.056 µM) | 12.778 (≈ 11.7 µM) | 8 (≈ 7.32 µM) | 4 (≈ 3.66 µM) | > 16 | 0.00192 (≈ 0.00176 µM) | MIC (Nakaseomyces glabratus [18]): ≥ 2 µg/mL; Activity (Candida tropicalis [19]): 5.8%; MIC (Candida tropicalis [21]): ≥ 2 µg/mL; Activity (Nakaseomyces glabratus [22]): 2.2%
CCCCCOc1ccc(-c2cc(-c3ccc(C(=O)N[C@H]4C[C@@H](O)[C@@H](O)NC(=O)[C@@H]5[C@@H](O)[C@@H](C)CN5C(=O)[C@H]([C@H](O)CC(N)=O)NC(=O)[C@H]([C@H](O)[C@@H](O)c5ccc(O)c(OS(=O)(=O)O)c5)NC(=O)[C@@H]5C[C@@H](O)CN5C(=O)[C@H]([C@@H](C)O)NC4=O)cc3)no2)cc1 [MICAFUNGIN] (X1-[Orn(4R-OH,5R-OH)]T[Hyp][hTyr(3S-OH,4S-OH,3'-OSO3H)][Gln(3R-OH)][Pro(3S-OH,4S-Me)]; lactam 1-C) | 0.007545 (≈ 0.00594 µM) | 0.03 (≈ 0.0236 µM) | 1 (≈ 0.787 µM) | 0.0188 (≈ 0.0148 µM) | 11.422 (≈ 8.99 µM) | 0.06 (≈ 0.0472 µM) | 0.03 (≈ 0.0236 µM) | 1.435 (≈ 1.13 µM) | 2 (≈ 1.57 µM) | 1.088 (≈ 0.856 µM) | 0.4059 (≈ 0.32 µM) | 15.144 (≈ 11.9 µM) | 4 (≈ 3.15 µM) | 1 (≈ 0.787 µM) | > 16 | 0.00071 (≈ 0.000559 µM) | IC50 [23]: 0.4014 µg/mL (≈ 0.316 µM)
